Assay results as given in ChEMBL document CHEMBL5696442, “Discovery of type II inhibitors of TGFβ-activated kinase 1 (TAK1) and mitogen-activated protein kinase kinase kinase kinase 2 (MAP4K2)” (J Med Chem, 2015).

Legend:
[1] = target: Tyrosine-protein kinase ABL2 (Homo sapiens, UniProt P42684); experiment: Inhibition of ARG Lys1 labeling site in human A-375 cells at 0.5 uM by KiNativ Profiling analysis relative to control; type: cell-based
Summary of the method: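 Intact A375 melanoma cells were treated with compound at 5 or 0.5 μM, then lysed. Lysate kinases were labeled with a lysine-reactive ATP or ADP-biotin probe (KiNativ). Inhibition is read as protection of each kinase labeling site from probe labeling.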

[2] = target: Mitogen-activated protein kinase kinase kinase kinase 4 (Homo sapiens, UniProt O95819); experiment: Inhibition of ZC1/HGK (unknown origin) Lys1 labeling site by KiNativ Profiling analysis
[3] = target: Mitogen-activated protein kinase 9 (Homo sapiens, UniProt P45984); experiment: Inhibition of JNK2 (unknown origin) Lys2 labeling site by KiNativ Profiling analysis
[4] = target: Ephrin type-B receptor 2 (Homo sapiens, UniProt P29323); experiment: Inhibition of EphB2 (unknown origin) ACT labeling site by KiNativ Profiling analysis
[5] = target: T1, Aurora kinase A (Homo sapiens) (UniProt O14965); experiment: Inhibition of AurA ATP Loop labeling site in human A-375 cells at 5 uM by KiNativ Profiling analysis relative to control; type: cell-based
T1 sequence (whole entry): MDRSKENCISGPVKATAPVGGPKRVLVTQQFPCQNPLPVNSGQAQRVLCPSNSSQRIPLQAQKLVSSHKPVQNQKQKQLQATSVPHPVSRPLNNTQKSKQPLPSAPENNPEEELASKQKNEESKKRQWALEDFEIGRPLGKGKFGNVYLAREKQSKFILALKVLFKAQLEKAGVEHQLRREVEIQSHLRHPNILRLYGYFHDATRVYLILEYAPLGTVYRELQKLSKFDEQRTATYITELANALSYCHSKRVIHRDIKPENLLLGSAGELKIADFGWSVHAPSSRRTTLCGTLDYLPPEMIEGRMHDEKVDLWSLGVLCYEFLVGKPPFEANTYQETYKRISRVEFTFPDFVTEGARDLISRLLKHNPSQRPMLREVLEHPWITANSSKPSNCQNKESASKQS
Summary of the method: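 Live A375 melanoma cells were treated with compound at 5 or 0.5 μM, then lysed. The lysates were labeled with a lysine-reactive ATP or ADP-biotin probe. Kinase protection from probe labeling was measured by KiNativ.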

[6] = target: eIF-2-alpha kinase GCN2 (Homo sapiens) (UniProt Q9P2K8); experiment: Inhibition of GCN2 domain2 Lys1 labeling site in human A-375 cells at 5 uM by KiNativ Profiling analysis relative to control; type: cell-based
[7] = target: T2, Interleukin-1 receptor-associated kinase 4 (Homo sapiens) (UniProt Q9NWZ3); experiment: Inhibition of IRAK4 Lys2 labeling site in human A-375 cells at 5 uM by KiNativ Profiling analysis relative to control; type: cell-based
T2 sequence (whole entry): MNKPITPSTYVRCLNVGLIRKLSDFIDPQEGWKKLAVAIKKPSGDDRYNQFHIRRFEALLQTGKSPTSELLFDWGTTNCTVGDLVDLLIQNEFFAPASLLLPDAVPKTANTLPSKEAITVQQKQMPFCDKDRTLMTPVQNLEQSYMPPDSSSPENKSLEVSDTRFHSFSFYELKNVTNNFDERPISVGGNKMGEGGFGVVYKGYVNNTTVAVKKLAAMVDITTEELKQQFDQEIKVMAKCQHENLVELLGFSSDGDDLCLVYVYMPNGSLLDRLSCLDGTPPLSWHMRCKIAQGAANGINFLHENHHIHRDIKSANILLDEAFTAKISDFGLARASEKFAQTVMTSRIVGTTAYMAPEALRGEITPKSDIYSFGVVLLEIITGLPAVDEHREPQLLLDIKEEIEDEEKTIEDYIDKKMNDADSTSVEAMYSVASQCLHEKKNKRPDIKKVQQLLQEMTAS
Summary of the method: (§1)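 Live A375 melanoma cells were treated with compound at 5 or 0.5 μM, then lysed. Lysates were labeled with a lysine-reactive ATP or ADP-biotin probe. Read-out was the compound's protection of kinase labeling sites from probe labeling (KiNativ).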

[8] = target: Serine/threonine-protein kinase PLK1 (Homo sapiens) (UniProt P53350); experiment: Inhibition of PLK1 Lys1 labeling site in human A-375 cells at 5 uM by KiNativ Profiling analysis relative to control; type: cell-based
[9] = target: Focal adhesion kinase 1 (Homo sapiens) (UniProt Q05397); experiment: Inhibition of FAK Lys1 labeling site in human A-375 cells at 0.5 uM by KiNativ Profiling analysis relative to control; type: cell-based; summary of the method: as §1
[10] = target: Ribosomal protein S6 kinase alpha-2 (Homo sapiens) (UniProt Q15349); experiment: Inhibition of RSK3 Protein Kinase Domain in human A-375 cells at 0.5 uM by KiNativ Profiling analysis relative to control; type: cell-based
Summary of the method: (§2)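 Live A375 melanoma cells treated with compound at 5 or 0.5 μM, then lysed. Lysate kinases were labeled with a lysine-reactive ATP or ADP-biotin probe. Inhibition was read as protection of labeling sites from the probe.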

[11] = target: Ribosomal protein S6 kinase alpha-3 (Homo sapiens) (UniProt P51812); experiment: Inhibition of RSK2 domain2 Lys2 labeling site in human A-375 cells at 0.5 uM by KiNativ Profiling analysis relative to control; type: cell-based; summary of the method: as §2
[12] = target: Serine/threonine-protein kinase WNK1 (Homo sapiens) (UniProt Q9H4A3); experiment: Inhibition of Wnk1 ACT labeling site in human A-375 cells at 0.5 uM by KiNativ Profiling analysis relative to control; type: cell-based
[13] = target: Tyrosine-protein kinase Fer (Homo sapiens, UniProt P16591); experiment: Inhibition of FER ACT labeling site in human A-375 cells at 0.05 uM by KiNativ Profiling analysis relative to control; type: cell-based
[14] = target: T3, Mitogen-activated protein kinase 12 (Homo sapiens) (UniProt P53778); experiment: Inhibition of p38 gamma Lys2 labeling site in human A-375 cells at 0.05 uM by KiNativ Profiling analysis relative to control; type: cell-based
T3 sequence (whole entry): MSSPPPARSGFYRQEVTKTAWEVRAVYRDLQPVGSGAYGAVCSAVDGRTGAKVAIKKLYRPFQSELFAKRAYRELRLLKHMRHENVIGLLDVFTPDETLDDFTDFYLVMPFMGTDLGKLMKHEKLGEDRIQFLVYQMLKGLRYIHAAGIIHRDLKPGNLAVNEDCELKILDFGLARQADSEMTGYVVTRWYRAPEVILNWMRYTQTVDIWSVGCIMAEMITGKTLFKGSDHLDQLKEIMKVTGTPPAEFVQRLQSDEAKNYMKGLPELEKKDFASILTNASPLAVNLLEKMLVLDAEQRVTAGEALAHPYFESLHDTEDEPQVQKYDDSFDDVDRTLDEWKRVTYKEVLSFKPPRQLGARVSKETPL

[15] = target: Cyclin-dependent kinase 18 (Homo sapiens) (UniProt Q07002); experiment: Inhibition of PCTAIRE3 Lys1 labeling site harbouringSKLTENLVALKEIR in human A-375 cells at 0.05 uM by KiNativ Profiling analysis relative to control; type: cell-based
[16] = target: 3-phosphoinositide-dependent protein kinase 1 (Homo sapiens) (UniProt O15530); experiment: Inhibition of PDK1 Protein Kinase Domain in human A-375 cells at 5 uM by KiNativ Profiling analysis relative to control

Tyrosine-protein kinase ABL2, sequence (P42684 whole entry): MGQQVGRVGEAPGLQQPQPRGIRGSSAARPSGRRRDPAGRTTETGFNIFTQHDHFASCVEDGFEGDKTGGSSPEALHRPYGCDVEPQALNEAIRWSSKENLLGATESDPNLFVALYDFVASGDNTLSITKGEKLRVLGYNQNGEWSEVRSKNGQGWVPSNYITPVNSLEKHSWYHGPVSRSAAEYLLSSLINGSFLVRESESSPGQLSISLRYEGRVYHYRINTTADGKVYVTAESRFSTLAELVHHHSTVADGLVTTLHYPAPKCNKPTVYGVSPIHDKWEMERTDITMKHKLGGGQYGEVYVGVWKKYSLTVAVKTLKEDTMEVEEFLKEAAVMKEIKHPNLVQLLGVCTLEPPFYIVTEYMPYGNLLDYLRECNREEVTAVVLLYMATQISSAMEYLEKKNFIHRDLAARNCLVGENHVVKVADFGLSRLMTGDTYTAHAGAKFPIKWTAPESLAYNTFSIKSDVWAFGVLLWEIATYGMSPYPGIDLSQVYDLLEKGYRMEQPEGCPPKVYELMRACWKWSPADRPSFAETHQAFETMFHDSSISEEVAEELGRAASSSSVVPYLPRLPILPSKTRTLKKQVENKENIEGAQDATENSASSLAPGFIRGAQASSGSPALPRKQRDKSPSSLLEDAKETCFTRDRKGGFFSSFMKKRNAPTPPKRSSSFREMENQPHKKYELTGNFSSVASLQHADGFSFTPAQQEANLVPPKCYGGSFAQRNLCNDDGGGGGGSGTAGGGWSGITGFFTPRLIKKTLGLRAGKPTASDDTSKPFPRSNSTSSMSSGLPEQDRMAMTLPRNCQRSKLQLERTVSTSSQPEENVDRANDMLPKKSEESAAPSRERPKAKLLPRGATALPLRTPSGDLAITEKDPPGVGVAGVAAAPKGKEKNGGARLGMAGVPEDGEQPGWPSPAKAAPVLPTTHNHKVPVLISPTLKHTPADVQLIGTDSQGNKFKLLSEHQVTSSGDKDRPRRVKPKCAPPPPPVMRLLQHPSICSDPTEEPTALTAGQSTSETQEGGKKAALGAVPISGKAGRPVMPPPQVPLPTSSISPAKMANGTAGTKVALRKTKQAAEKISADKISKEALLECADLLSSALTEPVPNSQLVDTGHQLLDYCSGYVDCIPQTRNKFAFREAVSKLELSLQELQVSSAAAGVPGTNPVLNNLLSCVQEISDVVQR
Ribosomal protein S6 kinase alpha-2 (Homo sapiens), sequence (Q15349 whole entry, the tested form may be a part): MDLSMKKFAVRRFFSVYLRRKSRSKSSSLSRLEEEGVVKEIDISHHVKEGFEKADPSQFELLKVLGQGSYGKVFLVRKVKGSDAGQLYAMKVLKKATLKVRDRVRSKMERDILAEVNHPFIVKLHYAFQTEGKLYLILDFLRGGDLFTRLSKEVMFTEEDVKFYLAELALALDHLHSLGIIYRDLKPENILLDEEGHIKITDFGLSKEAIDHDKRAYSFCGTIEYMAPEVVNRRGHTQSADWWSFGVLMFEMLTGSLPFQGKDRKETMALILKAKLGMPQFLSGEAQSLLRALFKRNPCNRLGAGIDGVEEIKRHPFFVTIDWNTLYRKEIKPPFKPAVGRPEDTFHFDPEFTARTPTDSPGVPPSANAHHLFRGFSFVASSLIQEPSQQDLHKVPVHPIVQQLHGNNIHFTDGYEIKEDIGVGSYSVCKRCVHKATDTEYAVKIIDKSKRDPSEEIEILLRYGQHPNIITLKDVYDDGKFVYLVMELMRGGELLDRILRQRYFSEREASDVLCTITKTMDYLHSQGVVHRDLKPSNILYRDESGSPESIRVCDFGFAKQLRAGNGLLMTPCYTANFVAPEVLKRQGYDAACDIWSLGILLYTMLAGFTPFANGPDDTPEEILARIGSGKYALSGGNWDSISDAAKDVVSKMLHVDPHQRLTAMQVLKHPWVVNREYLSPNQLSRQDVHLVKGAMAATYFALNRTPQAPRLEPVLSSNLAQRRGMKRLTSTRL
Serine/threonine-protein kinase WNK1 (Homo sapiens), sequence (Q9H4A3 whole entry, looked up): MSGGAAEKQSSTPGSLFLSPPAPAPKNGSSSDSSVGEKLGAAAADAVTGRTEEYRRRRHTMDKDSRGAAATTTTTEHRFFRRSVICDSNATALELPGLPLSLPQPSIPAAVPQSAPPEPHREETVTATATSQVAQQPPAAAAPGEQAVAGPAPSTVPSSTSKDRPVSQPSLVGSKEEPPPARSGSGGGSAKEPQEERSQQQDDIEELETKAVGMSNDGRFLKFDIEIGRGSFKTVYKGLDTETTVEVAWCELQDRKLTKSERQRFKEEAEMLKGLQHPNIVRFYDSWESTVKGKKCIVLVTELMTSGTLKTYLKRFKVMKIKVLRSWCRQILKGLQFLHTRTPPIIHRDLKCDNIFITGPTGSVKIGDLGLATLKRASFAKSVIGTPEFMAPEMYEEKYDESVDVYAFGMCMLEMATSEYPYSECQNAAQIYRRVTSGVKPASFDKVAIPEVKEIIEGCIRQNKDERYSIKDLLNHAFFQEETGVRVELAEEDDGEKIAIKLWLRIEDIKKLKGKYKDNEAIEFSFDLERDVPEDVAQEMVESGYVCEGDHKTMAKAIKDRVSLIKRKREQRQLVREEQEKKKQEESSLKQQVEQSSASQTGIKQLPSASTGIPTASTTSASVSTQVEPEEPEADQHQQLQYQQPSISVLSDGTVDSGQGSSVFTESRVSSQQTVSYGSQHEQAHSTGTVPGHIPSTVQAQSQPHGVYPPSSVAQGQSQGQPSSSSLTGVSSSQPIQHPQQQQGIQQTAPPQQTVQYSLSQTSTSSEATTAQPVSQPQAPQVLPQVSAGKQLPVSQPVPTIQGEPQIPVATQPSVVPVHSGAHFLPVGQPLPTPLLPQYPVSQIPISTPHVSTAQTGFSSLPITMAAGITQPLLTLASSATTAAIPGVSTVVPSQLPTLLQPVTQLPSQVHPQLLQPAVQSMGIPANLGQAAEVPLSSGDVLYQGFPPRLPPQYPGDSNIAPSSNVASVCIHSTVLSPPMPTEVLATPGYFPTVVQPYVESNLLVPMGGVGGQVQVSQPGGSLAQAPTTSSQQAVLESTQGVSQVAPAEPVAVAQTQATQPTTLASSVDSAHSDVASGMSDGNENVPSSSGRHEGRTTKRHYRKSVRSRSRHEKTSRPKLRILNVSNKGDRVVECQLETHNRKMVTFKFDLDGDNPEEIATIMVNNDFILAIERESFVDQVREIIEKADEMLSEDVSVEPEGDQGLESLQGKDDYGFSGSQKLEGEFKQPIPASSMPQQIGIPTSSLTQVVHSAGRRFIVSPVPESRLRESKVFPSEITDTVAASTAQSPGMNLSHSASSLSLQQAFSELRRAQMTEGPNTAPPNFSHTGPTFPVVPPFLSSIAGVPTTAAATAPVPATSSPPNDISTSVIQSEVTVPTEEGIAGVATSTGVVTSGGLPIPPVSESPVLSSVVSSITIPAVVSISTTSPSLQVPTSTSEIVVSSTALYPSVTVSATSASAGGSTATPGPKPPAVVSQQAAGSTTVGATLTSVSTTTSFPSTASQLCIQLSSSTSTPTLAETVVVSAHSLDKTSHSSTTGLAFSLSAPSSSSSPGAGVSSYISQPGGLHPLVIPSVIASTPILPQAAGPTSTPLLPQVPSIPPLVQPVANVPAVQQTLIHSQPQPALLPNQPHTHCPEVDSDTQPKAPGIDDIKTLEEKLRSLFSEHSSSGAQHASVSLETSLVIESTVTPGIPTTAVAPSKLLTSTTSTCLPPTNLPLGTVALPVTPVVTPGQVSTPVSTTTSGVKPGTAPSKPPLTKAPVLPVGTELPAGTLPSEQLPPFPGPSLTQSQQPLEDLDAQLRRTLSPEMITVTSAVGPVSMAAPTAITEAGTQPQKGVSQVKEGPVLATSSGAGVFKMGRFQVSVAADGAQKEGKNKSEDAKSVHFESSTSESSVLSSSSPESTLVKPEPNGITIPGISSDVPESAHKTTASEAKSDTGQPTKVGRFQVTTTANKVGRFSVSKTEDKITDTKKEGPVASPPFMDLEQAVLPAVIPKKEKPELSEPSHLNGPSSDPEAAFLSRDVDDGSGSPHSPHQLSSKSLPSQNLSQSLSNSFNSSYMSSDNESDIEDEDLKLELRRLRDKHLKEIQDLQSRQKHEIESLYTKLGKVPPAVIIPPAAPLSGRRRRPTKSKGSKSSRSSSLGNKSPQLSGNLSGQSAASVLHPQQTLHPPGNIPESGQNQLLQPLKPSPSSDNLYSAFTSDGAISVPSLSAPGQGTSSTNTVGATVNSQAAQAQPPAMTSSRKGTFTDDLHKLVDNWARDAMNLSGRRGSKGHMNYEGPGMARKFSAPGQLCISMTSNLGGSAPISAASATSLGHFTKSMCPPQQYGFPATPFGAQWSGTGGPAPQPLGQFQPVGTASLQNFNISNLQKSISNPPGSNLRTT
Tyrosine-protein kinase Fer, sequence (P16591 whole entry, looked up): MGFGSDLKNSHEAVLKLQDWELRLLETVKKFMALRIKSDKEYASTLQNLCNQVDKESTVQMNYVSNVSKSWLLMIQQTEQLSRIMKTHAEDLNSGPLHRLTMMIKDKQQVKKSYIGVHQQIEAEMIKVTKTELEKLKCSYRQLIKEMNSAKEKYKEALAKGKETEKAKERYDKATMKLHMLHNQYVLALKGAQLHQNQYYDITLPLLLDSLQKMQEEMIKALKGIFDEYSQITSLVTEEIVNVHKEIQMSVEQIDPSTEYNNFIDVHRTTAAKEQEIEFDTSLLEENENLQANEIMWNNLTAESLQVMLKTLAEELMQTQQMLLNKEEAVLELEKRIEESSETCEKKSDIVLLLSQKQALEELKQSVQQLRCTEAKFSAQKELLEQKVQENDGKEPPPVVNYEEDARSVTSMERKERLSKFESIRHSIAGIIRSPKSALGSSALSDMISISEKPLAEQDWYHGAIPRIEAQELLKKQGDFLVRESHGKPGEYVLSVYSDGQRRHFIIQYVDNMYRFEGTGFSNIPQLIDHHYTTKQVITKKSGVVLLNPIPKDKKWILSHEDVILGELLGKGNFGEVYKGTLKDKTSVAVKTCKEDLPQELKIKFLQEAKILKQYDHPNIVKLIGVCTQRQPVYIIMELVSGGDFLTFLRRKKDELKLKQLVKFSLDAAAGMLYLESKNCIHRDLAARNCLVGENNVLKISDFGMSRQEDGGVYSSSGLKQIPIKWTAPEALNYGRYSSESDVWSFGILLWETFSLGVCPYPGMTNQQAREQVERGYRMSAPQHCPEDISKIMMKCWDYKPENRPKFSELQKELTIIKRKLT

| SMILES | inhibition [1] | IC50 [2] | IC50 [3] | IC50 [4] | inhibition [5] | inhibition [6] | inhibition [7] | inhibition [8] | inhibition [9] | inhibition [10] | inhibition [11] | inhibition [12] | inhibition [13] | inhibition [14] | inhibition [15] | inhibition [16] |
| --- | --- | --- | --- | --- | --- | --- | --- | --- | --- | --- | --- | --- | --- | --- | --- | --- |
| CCN1CCN(Cc2ccc(NC(=O)c3ccc(C)c(/C=C/c4cnc5[nH]ccc5c4OC)c3)cc2C(F)(F)F)CC1 | > 90% | 9.75 µM | > 10 µM | 75 nM | 48.5% | 81.1% | 34.1% | 5.7% | -2% | 3.2% | 6.2% | 6.9% | -9.9% | 24.3% | 8.5% | 15.8% |
| CCN1CCN(Cc2ccc(NC(=O)c3ccc(C)c(Oc4ccnc5[nH]ccc45)c3)cc2C(F)(F)F)CC1 | 85.5% | 3.25 µM | > 10 µM | 672 nM | 31.4% | 37.6% | -0.2% | -7.3% | 9.3% | 0.9% | -0.1% | 3.9% | 62% | 64.9% | 2.5% | 9% |
